Measured values reported in ChEMBL document CHEMBL1152892, “Synthesis and biological evaluation of 3,6-disubstituted [1,2,4]triazolo[3,4-b][1,3,4]thiadiazole derivatives as a novel class of potential anti-tumor agents” (Eur J Med Chem, 2009).
Blank lines part the entries; values can stand above or below the compound they belong to. Active and inactive are the calls of the source. The rule behind the calls is not given here.

Legend:
[1] = Inhibition of CDK4/Cyclin D
[2] = biological target: Cyclin-dependent kinase 1/cyclin B1 (Homo sapiens, UniProt P06493); test: Inhibition of CDK1/Cyclin B; type: protein-complex assay
[3] = biological target: Cyclin-dependent kinase 2 (Homo sapiens, UniProt P24941); test: Inhibition of CDK2/Cyclin A
NCI-H226 = test: Cytotoxicity against human NCI-H226 cells after 48 hrs by sulforhodamine B assay; type: functional; details: for GI50: NCI-H226, 48 h
In short: (§1)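 NCI human tumor panel. Cells in RPMI 1640 with 5% FBS and 2 mM L-glutamine, 5000–40,000 cells/well by growth characteristics, 24 h preincubation at 37 °C. Compound added at time zero at five 10-fold dilutions, top concentration agent-dependent. Incubated 48 h (5% CO2, 100% humidity), then sulforhodamine B stain and plate-reader OD. GI50 and TGI are the concentrations giving 50% and total growth inhibition, in µM.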

A498 = test: Cytotoxicity against human A498 cells after 48 hrs by sulforhodamine B assay; type: functional; in short: as §1
CAKI-1 = test: Cytotoxicity against human Caki1 cells after 48 hrs by sulforhodamine B assay; type: functional; in short: as §1
[4] = Cytotoxicity against human Hs 578T cells after 48 hrs by sulforhodamine B assay; type: functional; in short: as §1
HCC 2998 = test: Cytotoxicity against human HCC2998 cells after 48 hrs by sulforhodamine B assay; type: functional; in short: as §1
CCRF-CEM = test: Cytotoxicity against human CCRF-CEM cells after 48 hrs by sulforhodamine B assay; type: functional; in short: as §1
ACHN = test: Cytotoxicity against human ACHN cells after 48 hrs by sulforhodamine B assay; type: functional; in short: as §1
SR = test: Cytotoxicity against human SR cells after 48 hrs by sulforhodamine B assay; type: functional; in short: as §1
OVCAR-3 = test: Cytotoxicity against human OVCAR-3 cells after 48 hrs by sulforhodamine B assay; type: functional; in short: as §1
UACC-62 = test: Cytotoxicity against human UACC62 cells after 48 hrs by sulforhodamine B assay; type: functional; in short: as §1
BT-549 = test: Cytotoxicity against human BT549 cells after 48 hrs by sulforhodamine B assay; type: functional; details: BT-549, 48 h; in short: as §1
SF-268 = test: Cytotoxicity against human SF268 cells after 48 hrs by sulforhodamine B assay; type: functional; in short: as §1
LOX IMVI = test: Cytotoxicity against human LOXIMVI cells after 48 hrs by sulforhodamine B assay; type: functional; in short: as §1
SF-539 = test: Cytotoxicity against human SF539 cells after 48 hrs by sulforhodamine B assay; type: functional; in short: as §1
HOP-62 = test: Cytotoxicity against human HOP62 cells after 48 hrs by sulforhodamine B assay; type: functional; details: for GI50: HOP-62, 48 h; in short: as §1
OVCAR-4 = test: Cytotoxicity against human OVCAR4 cells after 48 hrs by sulforhodamine B assay; type: functional; in short: as §1
SNB-75 = test: Cytotoxicity against human SNB75 cells after 48 hrs by sulforhodamine B assay; type: functional; in short: as §1
RPMI8266 = test: (§2) Cytotoxicity against human […] cells after 48 hrs by sulforhodamine B assay; type: functional; in short: as §1
MCF7 [5] = test: Cytotoxicity against human MCF7 cells after 48 hrs by sulforhodamine B assay; type: functional; in short: as §1
HCT-15 = test: Cytotoxicity against human HCT15 cells after 48 hrs by sulforhodamine B assay; type: functional; in short: as §1
MCF7 [6] = test: Antitumor activity against human MCF7 cells assessed as cell growth at 10 uM after 48 hrs by sulforhodamine B assay; type: functional; details: MCF7, 48 h, read-out: Activity
In short: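 NCI primary screen, single concentration 10^-5 M against MCF7, NCI-H460 and SF-268. Cells in RPMI 1640 with 5% FBS and 2 mM L-glutamine, seeded at 5000–40,000 cells/well by cell type, preincubated 24 h at 37 °C. Compound added at time zero, then 48 h incubation (5% CO2, 100% humidity). Growth read by sulforhodamine B optical density, reported as growth percentage.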

NCI-H322M = test: Cytotoxicity against human NCI-H322M cells after 48 hrs by sulforhodamine B assay; type: functional; in short: as §1
KM12 = test: Cytotoxicity against human KM12 cells after 48 hrs by sulforhodamine B assay; type: functional; details: for GI50: KM12, 48 h; in short: as §1
TK-10 = test: Cytotoxicity against human TK10 cells after 48 hrs by sulforhodamine B assay; type: functional; in short: as §1
HCT-116 [7] = test: Cytotoxicity against human HCT116 cells after 48 hrs by sulforhodamine B assay; type: functional; details: HCT-116, 48 h; in short: as §1
HOP-92 = test: Cytotoxicity against human HOP92 cells after 48 hrs by sulforhodamine B assay; type: functional; details: HOP-92, 48 h; in short: as §1
[8] = as §2; type: functional; in short: as §1
HCT-116 [9] = test: Antitumor activity against human HCT116 cells xenografted in nude mouse; type: functional, cell-based

Sequence of Cyclin-dependent kinase 1/cyclin B1 (P06493 whole entry): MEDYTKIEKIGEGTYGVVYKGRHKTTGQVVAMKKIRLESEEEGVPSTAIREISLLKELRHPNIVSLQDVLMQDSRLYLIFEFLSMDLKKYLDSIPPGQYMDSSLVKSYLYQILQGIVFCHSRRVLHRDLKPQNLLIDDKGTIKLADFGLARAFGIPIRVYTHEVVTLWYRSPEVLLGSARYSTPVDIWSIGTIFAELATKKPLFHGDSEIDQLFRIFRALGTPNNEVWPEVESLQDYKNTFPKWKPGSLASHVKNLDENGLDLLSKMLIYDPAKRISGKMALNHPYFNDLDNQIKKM
Sequence of Cyclin-dependent kinase 1/cyclin B1 (P14635 whole entry, further chain): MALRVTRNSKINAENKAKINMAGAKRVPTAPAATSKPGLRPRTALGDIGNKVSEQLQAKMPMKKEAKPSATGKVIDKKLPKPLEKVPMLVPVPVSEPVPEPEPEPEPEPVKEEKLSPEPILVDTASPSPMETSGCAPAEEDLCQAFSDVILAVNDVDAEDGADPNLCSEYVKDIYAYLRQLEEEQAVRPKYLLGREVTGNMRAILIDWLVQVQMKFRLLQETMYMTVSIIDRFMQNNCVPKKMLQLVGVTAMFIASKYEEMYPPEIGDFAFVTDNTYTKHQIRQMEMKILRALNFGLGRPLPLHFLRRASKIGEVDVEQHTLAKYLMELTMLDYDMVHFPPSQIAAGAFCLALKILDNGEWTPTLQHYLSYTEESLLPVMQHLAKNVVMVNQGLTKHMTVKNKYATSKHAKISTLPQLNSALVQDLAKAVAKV

SMILES: CCSc1nn2c(C)nnc2s1
IC50 [1]: 14 µM
IC50 [2]: > 120 µM
IC50 [3]: 11 µM

SMILES: Clc1ccc(OCc2nnc3sc(SCc4ccccc4)nn23)cc1
IC50 [1]: 37 µM
IC50 [2]: > 120 µM
IC50 [3]: > 28 µM

SMILES: Cc1nnc2sc(-c3ccc(N)cc3)nn12
pGI50 (NCI-H226): inactive
pGI50 (A498): inactive
pGI50 (CAKI-1): inactive
IC50 [1]: > 120 µM
GI50 [4]: 89.1 µM
pGI50 (HCC 2998): inactive
pGI50 (CCRF-CEM): inactive
pGI50 (ACHN): inactive
IC50 [2]: > 120 µM
pGI50 (SR): inactive
IC50 [3]: 0.57 µM
pGI50 (OVCAR-3): inactive
pGI50 (UACC-62): inactive
GI50 (BT-549): > 100 µM
pGI50 (SF-268): inactive
pGI50 (LOX IMVI): inactive
pGI50 (SF-539): inactive
GI50 (HOP-62): 87.1 µM
pGI50 (OVCAR-4): inactive
GI50 (SNB-75; SNB-75, 48 h): 21.4 µM
pGI50 (RPMI8266): inactive
pGI50 (MCF7 [5]): inactive
pGI50 (HCT-15): inactive
growth at 10 µM (MCF7 [6]): 119%
pGI50 (NCI-H322M): inactive
GI50 (KM12): > 100 µM

SMILES: Nc1ccc(-c2nn3c(Cc4ccccc4)nnc3s2)cc1
IC50 [1]: 14 µM
IC50 [2]: > 120 µM
IC50 [3]: > 28 µM

SMILES: Cc1nnc2sc(Cc3n[nH]c4[nH]c(=S)[nH]c(=S)c34)nn12
IC50 [1]: 10 µM
IC50 [2]: > 48 µM
IC50 [3]: 24 µM

The next lines start with results.

IC50 [1]: > 120 µM
IC50 [2]: 28 µM
IC50 [3]: 15 µM
SMILES: NNc1nn2c(COc3ccc(Cl)cc3)nnc2s1

IC50 [1]: > 120 µM
IC50 [2]: > 48 µM
IC50 [3]: 16 µM
SMILES: Cc1nnc2sc(SCc3ccccc3)nn12

IC50 [1]: 11 µM
IC50 [2]: 6.8 µM
IC50 [3]: 23 µM
SMILES: Cc1nnc2sc(SSc3nn4c(C)nnc4s3)nn12

IC50 [1]: 18 µM
IC50 [2]: 25 µM
IC50 [3]: > 28 µM
SMILES: c1ccc(CSc2nn3c(Cc4ccccc4)nnc3s2)cc1

IC50 [1]: 2.1 µM
IC50 [2]: 6.5 µM
IC50 [3]: 0.33 µM
SMILES: Nc1ccc(-c2nn3c(COc4ccc(Cl)cc4)nnc3s2)cc1
GI50 (NCI-H226): 7.24 µM
pGI50 (A498): inactive
GI50 (CAKI-1; CAKI-1, 48 h): 49 µM
GI50 [4]: 87.1 µM
GI50 (TK-10; TK-10, 48 h): 85.1 µM
GI50 (HCT-116 [7]): 34.7 µM
pGI50 (HCC 2998): inactive
GI50 (CCRF-CEM): 10 µM
GI50 (ACHN): 53.7 µM
GI50 (SR): 91.2 µM
pGI50 (OVCAR-3): inactive
pGI50 (UACC-62): inactive
GI50 (SF-268; SF-268, 48 h): 46.8 µM
pGI50 (LOX IMVI): inactive
GI50 (SF-539; SF-539, 48 h): 34.7 µM
GI50 (HOP-62): 20.4 µM
pGI50 (OVCAR-4): inactive
GI50 (HOP-92): 97.7 µM
GI50 [8]: 77.6 µM
GI50 (MCF7 [5]; MCF7, 48 h): 40.7 µM
growth at 10 µM (MCF7 [6]): 128%
Activity (HCT-116 [9]): inactive
pGI50 (NCI-H322M): inactive
GI50 (KM12): > 100 µM

IC50 [1]: > 120 µM
IC50 [2]: > 48 µM
IC50 [3]: 24 µM
SMILES: CCSc1nn2c(COc3ccc(Cl)cc3)nnc2s1

IC50 [2]: 0.9 µM
IC50 [3]: 0.4 µM
SMILES: Sc1nn2c(COc3ccc(Cl)cc3)nnc2s1
GI50 (NCI-H226): 89.1 µM
pGI50 (A498): inactive
pGI50 (CAKI-1): inactive
GI50 [4]: 87.1 µM
pGI50 (TK-10): inactive
GI50 (HCT-116 [7]): > 100 µM
pGI50 (HCC 2998): inactive
GI50 (CCRF-CEM): 97.7 µM
pGI50 (ACHN): inactive
GI50 (SR): 95.5 µM
GI50 (OVCAR-3; OVCAR-3, 48 h): 81.3 µM
pGI50 (UACC-62): inactive
GI50 (BT-549): 79.4 µM
pGI50 (SF-268): inactive
pGI50 (LOX IMVI): inactive
pGI50 (SF-539): inactive
pGI50 (HOP-62): inactive
pGI50 (OVCAR-4): inactive
pGI50 (SNB-75): inactive
GI50 (HOP-92): 79.4 µM
pGI50 (RPMI8266): inactive
pGI50 (MCF7 [5]): inactive
growth at 10 µM (MCF7 [6]): 0%
pGI50 (NCI-H322M): inactive
pGI50 (KM12): inactive
